In ChEMBL document CHEMBL1140983, “Pyrazoles and pyrazolines as neural and inducible nitric oxide synthase (nNOS and iNOS) potential inhibitors (III)” (Eur J Med Chem, 2008):

Key:
[1] = target: Nitric oxide synthase 1 (Rattus norvegicus) (UniProt P29476); test: Inhibition of nNOS in Wistar rat striata assessed as conversion of L-[3H]arginine to L-[3H]citrulline at 1 mM by liquid scintillation spectroscopy
Procedure, shortened: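 Male Wistar rats (200–250 g); fresh striata homogenized in Tris buffer (pH 7.6) with protease inhibitors, spun 1000 g 5 min, supernatant used. Incubation: 25 mM Tris, 1 mM DTT, 30 µM H4-biopterin, 10 µM FAD, 0.1 mM CaCl2, 10 µM L-arginine plus 50 nM L-[3H]-arginine; started with NADPH (0.75 mM final) and compound in DMSO (1 mM final), 37 °C 30 min. Dowex-50W separation; NADPH-omitted blank subtracted; mean ± SEM, three experiments in triplicate.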

[2] = target: Nitric oxide synthase, inducible (Rattus norvegicus) (UniProt Q06518); test: Inhibition of iNOS in LPS-induced rat lungs assessed as conversion of L-[3H]arginine to L-[3H]citrulline at 1 mM by liquid scintillation spectroscopy
Chain of Nitric oxide synthase, inducible (Rattus norvegicus) (Q06518 whole entry): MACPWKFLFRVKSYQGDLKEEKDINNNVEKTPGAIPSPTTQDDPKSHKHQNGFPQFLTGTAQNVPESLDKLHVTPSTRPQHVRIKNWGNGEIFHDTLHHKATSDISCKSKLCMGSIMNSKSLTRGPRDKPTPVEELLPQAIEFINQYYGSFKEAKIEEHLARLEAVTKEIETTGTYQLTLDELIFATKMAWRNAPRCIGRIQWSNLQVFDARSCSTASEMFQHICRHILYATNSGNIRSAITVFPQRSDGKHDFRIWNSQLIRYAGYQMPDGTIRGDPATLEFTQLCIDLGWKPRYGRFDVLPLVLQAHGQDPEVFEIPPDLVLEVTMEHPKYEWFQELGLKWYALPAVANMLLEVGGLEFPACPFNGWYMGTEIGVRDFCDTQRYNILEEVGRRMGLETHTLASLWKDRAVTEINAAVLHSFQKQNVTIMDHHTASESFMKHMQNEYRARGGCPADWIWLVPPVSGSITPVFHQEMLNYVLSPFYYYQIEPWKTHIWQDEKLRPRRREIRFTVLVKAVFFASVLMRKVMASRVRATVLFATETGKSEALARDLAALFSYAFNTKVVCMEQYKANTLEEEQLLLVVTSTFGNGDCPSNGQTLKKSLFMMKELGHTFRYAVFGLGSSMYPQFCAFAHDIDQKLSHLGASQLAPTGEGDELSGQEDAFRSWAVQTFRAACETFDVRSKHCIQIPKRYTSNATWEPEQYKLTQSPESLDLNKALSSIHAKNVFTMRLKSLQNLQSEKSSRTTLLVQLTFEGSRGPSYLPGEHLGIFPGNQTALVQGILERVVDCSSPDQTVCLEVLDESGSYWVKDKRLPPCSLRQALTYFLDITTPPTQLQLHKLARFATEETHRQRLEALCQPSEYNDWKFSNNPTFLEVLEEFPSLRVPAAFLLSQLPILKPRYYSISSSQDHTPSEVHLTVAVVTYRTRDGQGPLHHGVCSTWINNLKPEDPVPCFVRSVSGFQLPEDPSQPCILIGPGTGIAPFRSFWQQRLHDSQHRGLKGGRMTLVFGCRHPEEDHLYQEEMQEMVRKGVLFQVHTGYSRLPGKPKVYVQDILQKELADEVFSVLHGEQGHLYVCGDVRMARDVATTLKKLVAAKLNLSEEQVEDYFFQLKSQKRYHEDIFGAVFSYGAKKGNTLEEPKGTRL
Procedure, shortened: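 iNOS induced by LPS 20 mg/kg i.v. in rats; lungs taken 8 h later, homogenized in ice-cold Tris buffer (pH 7.6) with protease inhibitors, then incubated with 10 mM EDTA to remove nNOS activity. Activity read as [3H]-citrulline from L-[3H]-arginine by the striatal-assay procedure, compound at 1 mM final, 37 °C 30 min; mean ± SEM, three experiments in triplicate.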

Chain of Nitric oxide synthase 1 (Rattus norvegicus) (P29476 whole entry): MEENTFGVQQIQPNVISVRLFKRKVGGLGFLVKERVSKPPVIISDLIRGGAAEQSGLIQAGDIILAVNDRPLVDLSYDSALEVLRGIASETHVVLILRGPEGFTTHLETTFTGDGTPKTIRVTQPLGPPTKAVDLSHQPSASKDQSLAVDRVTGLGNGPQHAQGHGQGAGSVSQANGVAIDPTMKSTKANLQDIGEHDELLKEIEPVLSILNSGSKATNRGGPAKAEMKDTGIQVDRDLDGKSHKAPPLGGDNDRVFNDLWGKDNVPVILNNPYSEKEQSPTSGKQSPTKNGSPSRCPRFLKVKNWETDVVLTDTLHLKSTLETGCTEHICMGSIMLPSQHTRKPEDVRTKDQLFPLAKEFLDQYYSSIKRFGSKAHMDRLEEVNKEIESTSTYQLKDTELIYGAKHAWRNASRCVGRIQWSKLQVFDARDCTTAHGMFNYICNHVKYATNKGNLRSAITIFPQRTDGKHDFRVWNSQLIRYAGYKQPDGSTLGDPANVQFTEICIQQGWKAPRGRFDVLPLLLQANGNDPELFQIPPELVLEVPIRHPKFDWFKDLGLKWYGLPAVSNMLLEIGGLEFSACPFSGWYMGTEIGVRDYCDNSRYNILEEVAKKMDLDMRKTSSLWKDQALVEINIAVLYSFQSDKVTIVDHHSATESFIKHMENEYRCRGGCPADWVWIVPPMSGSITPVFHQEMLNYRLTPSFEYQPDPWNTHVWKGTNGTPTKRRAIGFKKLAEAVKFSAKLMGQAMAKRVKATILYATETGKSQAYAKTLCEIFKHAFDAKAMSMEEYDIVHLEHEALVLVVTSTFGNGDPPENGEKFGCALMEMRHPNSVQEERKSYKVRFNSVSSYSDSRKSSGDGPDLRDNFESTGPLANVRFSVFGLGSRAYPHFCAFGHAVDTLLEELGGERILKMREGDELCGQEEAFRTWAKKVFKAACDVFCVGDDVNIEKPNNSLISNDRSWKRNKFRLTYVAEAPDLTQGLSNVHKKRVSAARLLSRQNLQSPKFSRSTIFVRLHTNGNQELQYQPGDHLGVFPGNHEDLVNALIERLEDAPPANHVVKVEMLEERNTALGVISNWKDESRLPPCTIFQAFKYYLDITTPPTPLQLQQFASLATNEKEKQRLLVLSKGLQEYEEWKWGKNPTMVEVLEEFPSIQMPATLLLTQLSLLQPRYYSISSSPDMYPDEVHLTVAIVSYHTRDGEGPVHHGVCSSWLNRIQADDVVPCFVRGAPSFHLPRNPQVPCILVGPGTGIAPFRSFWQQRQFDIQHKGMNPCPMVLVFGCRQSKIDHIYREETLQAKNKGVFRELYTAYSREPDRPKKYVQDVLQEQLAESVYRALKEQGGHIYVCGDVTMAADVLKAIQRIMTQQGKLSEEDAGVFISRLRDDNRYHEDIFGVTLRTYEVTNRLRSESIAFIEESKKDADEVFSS

| Structure (SMILES) | inhibition [1] [%] | inhibition [2] [%] |
| --- | --- | --- |
| CCCCN1N=C(C(=O)c2cc(Cl)ccc2N)CC1C(=O)OCC (stereo not drawn) | 38.5 | 10.5 |
| CCOC(=O)c1cc(C(=O)c2cc(OC)ccc2N)nn1CC | 20.3 | 24.6 |
| CCCCn1nc(C(=O)c2ccccc2N)cc1C(=O)OCC | 21.9 | 5.4 |
| CCOC(=O)C1CC(C(=O)c2cc(OC)ccc2N)=NN1CC (stereo not drawn) | 1.7 | 17.1 |
| CCOC(=O)C1CC(C(=O)c2ccccc2N)=NN1CC (stereo not drawn) | 22.1 | -1.5 |
| CCCCn1nc(C(=O)c2cc(Cl)ccc2N)cc1C(=O)OCC | 7.8 | 18.7 |
| CCOC(=O)C1CC(C(=O)c2cc(Cl)ccc2N)=NN1C (stereo not drawn) | 1.3 | 22.9 |
| CCOC(=O)C1CC(C(=O)c2cc(Cl)ccc2N)=NN1CC (stereo not drawn) | 41.5 | 14.7 |
| CCCCN1N=C(C(=O)c2ccccc2N)CC1C(=O)OCC (stereo not drawn) | 29.6 | 12.2 |
| CCOC(=O)c1cc(C(=O)c2cc(Cl)ccc2N)nn1C | 14.5 | 7.3 |
| CCOC(=O)C1CC(C(=O)c2cc(Cl)ccc2N)=NN1Cc1ccccc1 (stereo not drawn) | 18.3 | 17.3 |
| CCOC(=O)c1cc(C(=O)c2cc(OC)ccc2N)nn1Cc1ccccc1 | 19.4 | 30.5 |
| CCOC(=O)c1cc(C(=O)c2cc(Cl)ccc2N)nn1CC | 35.5 | 27.5 |
| CCOC(=O)c1cc(C(=O)c2cc(Cl)ccc2N)nn1Cc1ccccc1 | 2.7 | 50.4 |
| CCOC(=O)C1CC(C(=O)c2cc(OC)ccc2N)=NN1Cc1ccccc1 (stereo not drawn) | 9.3 | 10.5 |
| CCOC(=O)C1CC(C(=O)c2cc(OC)ccc2N)=NN1C (stereo not drawn) | -7.8 | 0.6 |
| CCOC(=O)c1cc(C(=O)c2ccccc2N)nn1CC | 39.5 | 12.5 |
| CCOC(=O)C1CC(C(=O)c2ccccc2N)=NN1C (stereo not drawn) | -9.8 | 12.7 |
| CCOC(=O)C1CC(C(=O)c2cc(Cl)ccc2N)=NN1 (stereo not drawn) | 32.1 | 19.1 |
| CCOC(=O)c1cc(C(=O)c2cc(Cl)ccc2N)n[nH]1 | 40.2 | 12.8 |
| CCCCN1N=C(C(=O)c2cc(OC)ccc2N)CC1C(=O)OCC (stereo not drawn) | -10 | 18.6 |
| CCOC(=O)C1CC(C(=O)c2ccccc2N)=NN1Cc1ccccc1 (stereo not drawn) | 28.4 | 9.4 |
| CCCCn1nc(C(=O)c2cc(OC)ccc2N)cc1C(=O)OCC | 26.2 | 20.5 |
| CCOC(=O)c1cc(C(=O)c2ccccc2N)nn1Cc1ccccc1 | 21.9 | 13.5 |
